# Measured values: ChEMBL document CHEMBL1157991, “Novel anti-HIV lancilactone C and related triterpenes from Kadsura lancilimba” (J Nat Prod, 1999)
# The source made the active and inactive calls.
# Assays:
# H9 = test: Cytotoxicity against human H9 cells; format: cell-based
# Method in brief: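 Uninfected H9 T cells (log phase, RPMI 1640 + 10% FCS) were seeded at 4 × 10^5 cells/mL with compound diluted in medium and kept 4 days at 37 °C, 5% CO2. Cell density was counted by Coulter counter and IC50 was derived.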
# [1] = tested on: Human immunodeficiency virus 1; test: Antiviral activity against HIV1 3B infected in human H9 T cells after 4 days by ELISA; format: functional, organism-based; conditions: for EC50: Human immunodeficiency virus 1, 3B, H9, 96 h
# Method in brief: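 H9 T cells kept in RPMI 1640 with 10% fetal calf serum at 37 °C, 5% CO2, used in log phase. Infected with HIV-1 IIIB (MOI 0.1-0.01 IU/cell) for 1 h, washed, and seeded at 4 × 10^5 cells/mL with compound diluted in medium. After 4 days at 37 °C, p24 in medium was read by sandwich ELISA (cutoff 12.5 pg/mL) against a p24 standard curve. EC50 was derived.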
# [2] = Therapeutic index, ratio of IC50 for human H9 cells to EC50 for HIV1 3B; format: cell-based; conditions: H9 cells infected with HIV-1 3B, read-out: TI
EC50 [1] [µg/mL],SMILES,IC50 (H9) [µg/mL],Activity [1],selectivity ratio [2]
–,CC1=CC[C@@H]([C@@H](C)[C@H]2CC[C@@]3(C)[C@@H]4C[C@@H](O)[C@H]5C(C)(C)OC(=O)C=C[C@@]56C[C@@]46CC[C@]23C)OC1=O [KADSULACTONE A],8.6,inactive,–
–,CC1=CC[C@@H]([C@@H](C)[C@H]2CC[C@@]3(C)C4=C(C=C5C=CC(=O)OC(C)(C)[C@@H]5[C@H](O)C4)CC[C@]23C)OC1=O [LANCILACTONE A],14.3,inactive,–
–,CC1=CC[C@@H]([C@@H](C)[C@H]2CC[C@@]3(C)C4=C(C=C5C=CC(=O)OC(C)(C)[C@@H]5C=C4)CC[C@]23C)OC1=O [LANCILACTONE B],7.1,inactive,–
1.4,CC1=CC[C@@H]([C@@H](C)[C@H]2CC[C@@]3(C)C4=C(C=C(CCC(=O)O)C(=C(C)C)C=C4)CC[C@]23C)OC1=O [LANCILACTONE C],> 100,–,> 71.4
0.045,Cc1cn([C@H]2C[C@H](N=[N+]=[N-])[C@@H](CO)O2)c(=O)[nH]c1=O [ZIDOVUDINE],–,–,–
